Measurements from ChEMBL document CHEMBL1944538, “Synthetic peptides derived from the sequence of a lasso peptide microcin J25 show antibacterial activity” (Bioorg Med Chem, 2012).
In brackets after ≈: the same amount, converted by molar mass. Activity calls are given as the source filed them. The calls are words filed in the database; no cut-off is given here. Positions of bridges follow the written chain, without caps; N, C: chain ends. Residues, ends and D or L forms follow the SMILES beside them.

Key:
[1] = Cytotoxicity against human MCF7 cells assessed as cell viability at 3 uM after 24 hrs by MTT assay; format: cell-based; details: read-out: Activity
[2] = Cytotoxicity against human MDA-MB-435 cells assessed as cell viability at 3 uM after 24 hrs by MTT assay; format: cell-based; details: read-out: Activity
[3] = Cytotoxicity against human MDA-MB-435 cells assessed as cell viability up to 100 uM after 24 hrs by MTT assay; format: cell-based; details: read-out: Activity
Outline: (§1)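 MTT assay. MDA-MB-435 cells were kept in RPMI 1640 and MCF7 cells in DMEM, both with 10% FBS, penicillin and streptomycin, at 37 °C and 5% CO2. Cells were seeded at 1×10^4/well and grown 24 h. Samples came from 1 mM stocks in 10% DMSO/water, twofold diluted to 0.3125–100 µM, and applied for 24 h. MTT (5 mg/mL) was added for 3.5 h, then DMSO solubilization and A570. Viability is relative to untreated cells; triplicate, mean.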

Salmonella enteritidis [4] = assay: Antibacterial activity against Salmonella enteritidis AFLB 81 after 24 hrs by liquid growth inhibition assay; format: functional, Salmonella enterica subsp. enterica serovar Enteritidis; details: Salmonella enterica, AFLB 81, 24 h
Outline: (§2)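 Liquid broth microdilution in LB. Peptide stocks were made in 20% methanol/water (1 or 2.5 mM), then serially doubled in water to final 0.01–100 or 0.5–250 µM. Inoculum was diluted to OD620 0.02–0.05. Plates ran 24 h at 37 °C and were read at OD620. MIC was the lowest concentration giving 100% growth inhibition (0.05 AU). Triplicate wells, three repeat experiments.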

Salmonella enteritidis [5] = assay: Antibacterial activity against Salmonella enteritidis AFLB 11 after 24 hrs by liquid growth inhibition assay; format: functional, Salmonella enterica subsp. enterica serovar Enteritidis; details: Salmonella enterica, AFLB 11, 24 h; outline: as §2
[6] = test system: Salmonella enterica subsp. enterica serovar Newport; assay: Inhibition of oxygen consumption in Salmonella newport clinical isolate at 0.25 uM after 35 mins by Gilson Clarke oxygraph analysis; format: functional
Outline: (§3)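 Cells were held 35 min at 37 °C with peptide at the stated concentration. Respiration rate over the next 5 min was measured polarographically with a Clark electrode oxygraph at 37 °C. Results are percent of a peptide-free control; three independent experiments, mean ± SD.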

[7] = test system: Salmonella enterica subsp. enterica serovar Heidelberg; assay: Antibacterial activity against Salmonella heidelberg ATCC 8326 up to 250 uM after 24 hrs by liquid growth inhibition assay; format: functional; outline: as §2
[8] = Antibacterial activity against Salmonella choleraesuis ATCC 10708 after 24 hrs by liquid growth inhibition assay; format: functional, Salmonella enterica subsp. enterica serovar Choleraesuis; details: Salmonella enterica, ATCC 10708, 24 h
Salmonella typhimurium [9] = assay: Antibacterial activity against Salmonella Typhimurium ATCC 13311 up to 250 uM after 24 hrs by liquid growth inhibition assay; format: functional, organism-based; details: Salmonella enterica subsp. enterica serovar Typhimurium; outline: as §2
[10] = Cytotoxicity against human MCF7 cells assessed as cell viability up to 100 uM after 24 hrs by MTT assay; format: cell-based; details: read-out: Activity; outline: as §1
Escherichia coli [11] = assay: Antibacterial activity against Escherichia coli MC4100 after 24 hrs by liquid growth inhibition assay; format: functional; details: MC4100, 24 h; outline: as §2
[12] = Antibacterial activity against Salmonella newport clinical isolate after 24 hrs by liquid growth inhibition assay; format: functional, Salmonella enterica subsp. enterica serovar Newport; details: Salmonella enterica; outline: as §2
Salmonella typhimurium [13] = assay: Antibacterial activity against Salmonella Typhimurium AFLB 25 after 24 hrs by liquid growth inhibition assay; format: functional, Salmonella enterica subsp. enterica serovar Typhimurium; details: Salmonella enterica, AFLB 25, 24 h; outline: as §2
Salmonella enteritidis [14] = assay: Antibacterial activity against Salmonella enteritidis AFLB 41 after 24 hrs by liquid growth inhibition assay; format: functional, Salmonella enterica subsp. enterica serovar Enteritidis; details: Salmonella enterica, AFLB 41, 24 h; outline: as §2
[15] = test system: Salmonella enterica subsp. enterica serovar Montevideo; assay: Antibacterial activity against Salmonella montevideo 20 up to 250 uM after 24 hrs by liquid growth inhibition assay; format: functional; outline: as §2
Salmonella enteritidis [16] = assay: Antibacterial activity against Salmonella enteritidis PT8 after 24 hrs by liquid growth inhibition assay; format: functional, Salmonella enterica subsp. enterica serovar Enteritidis; details: Salmonella enterica, PT8, 24 h; outline: as §2
Salmonella paratyphi [17] = assay: Antibacterial activity against Salmonella paratyphi after 24 hrs by liquid growth inhibition assay; format: functional, Salmonella enterica subsp. enterica serovar Paratyphi A; details: Salmonella enterica
Escherichia coli [18] = assay: Antibacterial activity against Escherichia coli DH5alpha after 24 hrs by liquid growth inhibition assay; format: functional; details: DH5[alpha]; outline: as §2
Salmonella enteritidis [19] = assay: Antibacterial activity against Salmonella enteritidis ATCC 13076 after 24 hrs by liquid growth inhibition assay; format: functional, Salmonella enterica subsp. enterica serovar Enteritidis; details: Salmonella enterica, ATCC 13076, 24 h; outline: as §2
Staphylococcus aureus = assay: Antibacterial activity against Staphylococcus aureus ATCC 6538; format: functional, organism-based
[20] = Bactericidal activity against Salmonella newport clinical isolate after 24 hrs; format: functional, Salmonella enterica subsp. enterica serovar Newport; details: Salmonella enterica
Outline: (§4)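 For MBC, 10 µL from each clear well of the 24 h, 37 °C LB broth-dilution plate was spread on LB agar and incubated 24 h at 37 °C. MBC was the lowest concentration giving no growth on agar.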

[21] = Cytotoxicity against human MDA-MB-435 cells assessed as cell viability at 0.3 to 100 uM after 24 hrs by MTT assay; format: cell-based; details: read-out: Activity; outline: as §1
[22] = Cytotoxicity against human MCF7 cells assessed as cell viability at 0.3 to 100 uM after 24 hrs by MTT assay; format: cell-based; details: read-out: Activity; outline: as §1
Escherichia coli [23] = assay: Antibacterial activity against Escherichia coli MC4100 up to 250 uM after 24 hrs by liquid growth inhibition assay; format: functional, organism-based; outline: as §2
Salmonella typhimurium [24] = assay: Bactericidal activity against Salmonella Typhimurium ATCC 13311 after 24 hrs; format: functional, Salmonella enterica subsp. enterica serovar Typhimurium; details: Salmonella enterica, ATCC 13311, 24 h; outline: as §4
Salmonella typhimurium [25] = assay: Antibacterial activity against Salmonella Typhimurium ATCC 13311 after 24 hrs by liquid growth inhibition assay; format: functional, Salmonella enterica subsp. enterica serovar Typhimurium; details: Salmonella enterica, ATCC 13311, 24 h; outline: as §2
[26] = Thermostability in boiling water after 3 hrs; format: physicochemical; details: buffer
Salmonella enteritidis [27] = assay: Bactericidal activity against Salmonella enteritidis ATCC P76 after 24 hrs by liquid growth inhibition assay; format: functional, Salmonella enterica subsp. enterica serovar Enteritidis; details: Salmonella enterica, ATCC P76, 24 h
[28] = Stability of the compound at 150 uM after 30 mins by RP-HPLC analysis in the presence of pepsin; format: ADME; details: 0.5 h
Outline: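 Peptide (150 µM) was incubated at 37 °C with pepsin (4% w/w) in 0.1 N HCl. Aliquots taken at 0 and 30 min were quenched into 0.1 N NaOH/70% methanol and centrifuged. Supernatant was analysed by C18 RP-HPLC (15–50% isopropanol/water, 0.05% TFA, 35 min, UV 220 nm). Fragments were identified by MALDI-TOF.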

Escherichia coli [29] = assay: Antibacterial activity against Escherichia coli DH5alpha up to 250 uM after 24 hrs by liquid growth inhibition assay; format: functional, organism-based; details: DH5[alpha]; outline: as §2
[30] = Stability of the compound at 200 uM after overnight incubation by spot on lawn method in the presence of chymotrypsin; format: ADME
Salmonella paratyphi [31] = assay: Antibacterial activity against Salmonella paratyphi up to 250 uM after 24 hrs by liquid growth inhibition assay; format: functional, organism-based; details: Salmonella enterica subsp. enterica serovar Paratyphi A
Salmonella enteritidis [32] = assay: Antibacterial activity against Salmonella enteritidis AFLB 41 up to 250 uM after 24 hrs by liquid growth inhibition assay; format: functional, organism-based; details: Salmonella enterica subsp. enterica serovar Enteritidis; outline: as §2
Enterococcus faecalis = assay: Antibacterial activity against Enterococcus faecalis ATCC 19433; format: functional, organism-based
[33] = Antibacterial activity against Salmonella heidelberg ATCC 8326 after 24 hrs by liquid growth inhibition assay; format: functional, Salmonella enterica subsp. enterica serovar Heidelberg; details: Salmonella enterica, ATCC 8326, 24 h; outline: as §2
Salmonella enteritidis [34] = assay: Antibacterial activity against Salmonella enteritidis ATCC 13076 up to 250 uM after 24 hrs by liquid growth inhibition assay; format: functional, organism-based; details: Salmonella enterica subsp. enterica serovar Enteritidis; outline: as §2
[35] = Bactericidal activity against Salmonella choleraesuis ATCC 10708 after 24 hrs; format: functional, Salmonella enterica subsp. enterica serovar Choleraesuis; details: Salmonella enterica, ATCC 10708, 24 h
Outline: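 MBC: 10 μL from each clear well of the 24 h, 37 °C LB broth MIC plate spread on LB agar, incubated 24 h at 37 °C; MBC = lowest concentration with no growth on the plate.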

[36] = test system: Salmonella enterica subsp. enterica serovar Newport; assay: Inhibition of oxygen consumption in Salmonella newport clinical isolate at 25 uM after 35 mins by Gilson Clarke oxygraph analysis; format: functional; outline: as §3
Salmonella enteritidis [37] = assay: Antibacterial activity against Salmonella enteritidis AFLB 11 up to 250 uM after 24 hrs by liquid growth inhibition assay; format: functional, organism-based; details: Salmonella enterica subsp. enterica serovar Enteritidis; outline: as §2
Salmonella enteritidis [38] = assay: Antibacterial activity against Salmonella enteritidis AFLB 81 up to 250 uM after 24 hrs by liquid growth inhibition assay; format: functional, organism-based; details: Salmonella enterica subsp. enterica serovar Enteritidis; outline: as §2

Compound: COc1cccc2c1C(=O)c1c(O)c3c(c(O)c1C2=O)C[C@@](O)(C(=O)CO)C[C@@H]3O[C@H]1C[C@H](N)[C@H](O)[C@H](C)O1 [DOXORUBICIN]
- viability at 24 h, 3 µM [1]: 20%
- viability at 24 h, 3 µM [2]: 20%

Compound: CC[C@H](C)[C@H](NC(=O)CNC(=O)[C@@H](NC(=O)[C@H](Cc1ccccc1)NC(=O)[C@H](Cc1ccc(O)cc1)NC(=O)[C@@H]1CCC(=O)NCC(=O)NCC(=O)N[C@@H](C)C(=O)NCC(=O)N[C@@H](Cc2cnc[nH]2)C(=O)N[C@@H](C(C)C)C(=O)N2CCC[C@H]2C(=O)N1)C(C)C)C(=O)NCC(=O)N[C@H](C(=O)N1CCC[C@H]1C(=O)N[C@H](C(=O)N[C@@H](CO)C(=O)N[C@@H](Cc1ccccc1)C(=O)N[C@@H](Cc1ccc(O)cc1)C(=O)NCC(=O)O)[C@@H](C)CC)[C@@H](C)O [MICROCIN J25] (GGAGHVPEYFVGIGTPISFYG-OH; lactam N-8)
- viability at 24 h [3]: > 80%
- MIC (Salmonella enteritidis [4]): 1.7 µM (≈ 3.58 µg/mL)
- MIC (Salmonella enteritidis [5]): 2 µM (≈ 4.21 µg/mL)
- inhibition [6]: Active
- Activity [7]: inactive
- MIC [8]: 1.5 µM (≈ 3.16 µg/mL)
- Activity (Salmonella typhimurium [9]): inactive
- viability at 24 h [10]: > 80%
- MIC (Escherichia coli [11]): 5 µM (≈ 10.5 µg/mL)
- MIC [12]: 0.5 µM (≈ 1.05 µg/mL)
- MIC (Salmonella typhimurium [13]): 2.8 µM (≈ 5.9 µg/mL)
- MIC (Salmonella enteritidis [14]): 1.6 µM (≈ 3.37 µg/mL)
- Activity [15]: inactive
- MIC (Salmonella enteritidis [16]): 1.5 µM (≈ 3.16 µg/mL)
- MIC (Salmonella paratyphi [17]): 1.5 µM (≈ 3.16 µg/mL)
- MIC (Escherichia coli [18]): 5 µM (≈ 10.5 µg/mL)
- MIC (Salmonella enteritidis [19]): 1.8 µM (≈ 3.79 µg/mL)

Compound: CC[C@H](C)[C@@H]1NC(=O)CNC(=O)[C@H](C(C)C)NC(=O)[C@H](Cc2ccccc2)NC(=O)[C@H](Cc2ccc(O)cc2)NC(=O)[C@@H]2CCC(=O)NCC(=O)NCC(=O)N[C@@H](C)C(=O)N[C@@H](CSSC[C@@H](C(=O)O)NC(=O)[C@H](Cc3ccccc3)NC(=O)[C@H](CO)NC(=O)[C@H]([C@@H](C)CC)NC(=O)[C@@H]3CCCN3C(=O)[C@H]([C@@H](C)O)NC(=O)CNC1=O)C(=O)N[C@@H](Cc1cnc[nH]1)C(=O)N[C@@H](C(C)C)C(=O)N1CCC[C@H]1C(=O)N2 (GGACHVPEYFVGIGTPISFC-OH; disulfide 4-20; lactam N-8)
- Activity (Staphylococcus aureus): inactive
- MBC [20]: 31.2 µM (≈ 63.6 µg/mL)
- viability at 24 h, up to 100 µM [21]: > 90%
- MIC [8]: 90 µM (≈ 183 µg/mL)
- viability at 24 h, up to 100 µM [22]: > 90%
- Activity (Escherichia coli [23]): inactive
- MBC (Salmonella typhimurium [24]): 125 µM (≈ 254 µg/mL)
- MIC (Salmonella typhimurium [25]): 75 µM (≈ 153 µg/mL)
- Stability [26]: Stable
- MIC [12]: 25 µM (≈ 50.9 µg/mL)
- MIC (Salmonella typhimurium [13]): 85 µM (≈ 173 µg/mL)
- MBC (Salmonella enteritidis [27]): 125 µM (≈ 254 µg/mL)
- Stability [28]: Unstable
- Activity (Escherichia coli [29]): inactive
- Stability [30]: Unstable
- Activity (Salmonella paratyphi [31]): inactive
- Activity (Salmonella enteritidis [32]): inactive
- Activity (Enterococcus faecalis): inactive
- Activity [15]: inactive
- MIC [33]: 83 µM (≈ 169 µg/mL)
- MIC (Salmonella enteritidis [16]): 80 µM (≈ 163 µg/mL)
- Activity (Salmonella enteritidis [34]): inactive
- MBC [35]: 125 µM (≈ 254 µg/mL)
- inhibition [36]: Active
- Activity (Salmonella enteritidis [37]): inactive
- Activity (Salmonella enteritidis [38]): inactive
